Laboratory results reported in paper PMC7660780 (Journal of the American Heart Association: Cardiovascular …, 2020).
≈ marks a conversion by molar mass, not a printed value. Where “and” joins values, the source holds several entries; their conditions need not be identical. Equal entries are not always repeated. Entries after “also recorded” stand apart in the source; their conditions may differ.

Columns and labels:
Format in all cases: in vivo, human
[1] = system: ADP‐induced platelet aggregation (20 μmol/L); assay: Ex vivo inhibition of ADP-induced platelet aggregation; settings: healthy volunteers
Method in brief: (§1)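 Each participant got a single SC deltoid dose. Blood was drawn at baseline and at set times to 24 h into PPACK (100 μmol/L final). PRP was spun at 600 g or 300 g for 5 min at RT, and PPP at 2000 g for 9 min. High PRP counts were lowered with PPP. Turbidometric aggregation used 20 μmol/L ADP. IPA is the % fall in primary slope (≥15 s, 0.5 s sampling) versus the baseline sample, reported as mean±SD.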

[2] = system: ADP‐induced platelet aggregation (20 μmol/L); assay: Ex vivo inhibition of ADP-induced platelet aggregation; settings: for IPA Mean (SD): 15 min post-dose; for IPA of the 1 participant who did not achieve the BED: 0.075 mg/kg SC dose escalation
[3] = system: ADP‐induced platelet aggregation (20 μmol/L)
Method in brief: as §1

[4] = RUC‐4 whole blood levels by LC-MS/MS; settings: dose‐expansion group 0.075 mg/kg SC
[5] = Population pharmacokinetic model
[6] = system: ADP‐induced platelet aggregation (20 μmol/L); assay: Population pharmacodynamic model; settings: for IC50: value ± spread as printed in pharmacokinetic data section
[7] = Safety measures in healthy volunteers; settings: HVs
Method in brief: (§2)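 The trial was double-blind, placebo-controlled and dose-escalating. In each cohort, 2 sentinels were dosed, then 5 more were randomized 4:1 to drug or placebo. Each received a single weight-based SC deltoid injection of 0.18–0.52 mL, followed by 15 min gentle pressure. Injection site checks, platelet counts, laboratory tests and clinical assessments ran at set times through 24 h and at 7 days. Adverse events were graded by CTCAE.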

[8] = Safety measures in patients with stable CAD receiving aspirin; settings: stable CAD on aspirin
Method in brief: as §2

[9] = Safety and tolerability, summary statements over the whole study
Method in brief: as §2

[10] = stable CAD on aspirin, 0.075 mg/kg SC, dose escalation
[11] = 0.075 mg/kg SC, HVs and patients with stable CAD taking aspirin
[12] = dose escalation 0.04 mg/kg (n=2)
[13] = dose escalation 0.05 mg/kg (n=6)
[14] = dose escalation 0.075 mg/kg (n=6)
[15] = dose expansion 0.075 mg/kg (n=12)

With NCC(=O)Nc1cncc(-c2nn3c(=O)cc(N4CCNCC4)nc3s2)c1 [RUC‐4] the “IPA mean±SD” value ([1]; 0.05 mg/kg SC (n=6), 15 minutes) was 71.8%±15.0%, the “return of IPA toward baseline” value ([1]; 0.075 mg/kg SC) was no more than 4 h and the “IPA mean±SD” value ([1]; 0.075 mg/kg SC (n=6), 15 minutes, 0.075 mg/kg) was 84.7%±16.7% and 84.7%. The IPA median ([1]; 0.075 mg/kg SC, 15 minutes) was 88.0%, the “IPA of the individual participants not achieving the BED” value ([1]; 0.075 mg/kg SC, 15 minutes, 0.075 mg/kg) was 76.5% and 55.8% and the “IPA of the individual participants not achieving the BED” value ([1]; 0.075 mg/kg SC, 30 minutes postdose, 0.075 mg/kg) was 68.6% and 73.1%. The “IPA of the one CAD participant with much higher whole blood levels” value ([2]; dose‐expansion group 0.075 mg/kg SC, 5, 15, 30, and 60 minutes time points) was 100%, the “IPA Mean (SD)” value ([2]; stable CAD on aspirin, 0.04 mg/kg SC, 0.04 mg/kg) was 53.6%±17.0% and the “IPA Mean (SD)” value ([2]; stable CAD on aspirin, 0.05 mg/kg SC, 0.05 mg/kg) was 76.9%±10.6%. The “IPA of the 1 participant who did not achieve the BED” value ([2]; stable CAD on aspirin, 15 minutes) was 65.4%, the “IPA of the 1 participant who did not achieve the BED” value ([2]; stable CAD on aspirin, 30 minutes) was 86.5% and the “participants achieving the BED” value [2, 10] was 5 of 6. For the same molecule, the “return of IPA toward baseline” value [2, 10] was no more than 4 h, the “participants achieving the BED” value ([2]; stable CAD on aspirin, 0.075 mg/kg SC, dose expansion, additional participants) was 6 of the 12 and the “IPA mean±SD” value ([2]; stable CAD on aspirin, 0.075 mg/kg SC, high‐weight group, 15 minutes) was 88.0%±14.4%. For the same molecule, the “IPA mean±SD” value ([2]; stable CAD on aspirin, 0.075 mg/kg SC, high‐weight group, 30 minutes) was 85.4%±21.0, the “IPA mean±SD” value ([2]; stable CAD on aspirin, 0.075 mg/kg SC, low‐weight group, 15 minutes) was 63.2%±21.4% and the “IPA mean±SD” value ([2]; stable CAD on aspirin, 0.075 mg/kg SC, low‐weight group, 30 minutes) was 67.8%±14.7%. For the same molecule, the “platelet inhibition (high‐grade)” value [3, 11] was greater than 80%, the “time to onset of high-grade platelet inhibition” value [3, 11] was less than 15 min and the “time within which platelet inhibition largely resolved” value [3, 11] was no more than 2 h. The “time to peak of blood drug levels and platelet inhibition” value ([3]; subcutaneous administration) was no more than 15 min, the “time to onset of high-grade inhibition of platelet aggregation” value ([3]; subcutaneous, 20 μmol/L of ADP) was less than 15 min and the “time to return of IPA toward baseline” value ([3]; subcutaneous, 20 μmol/L of ADP) was no more than 2 h. The “inhibition of platelet aggregation (high‐grade)” value ([3]; subcutaneous, 20 μmol/L of ADP, across the study populations) was greater than 80%, the “whole blood level of RUC‐4, group mean excluding the outlying participant” value ([4]; 5 minutes) was 26.8 ± 26.5 ng/mL and the “whole blood level of RUC‐4, one CAD participant with much higher levels” value (“whole blood level … with much higher levels” below) ([4]; 5 minutes) was 384 ng/mL. For the same molecule, the “whole blood level of RUC‐4, group mean excluding the outlying participant” value ([4]; 15 minutes) was 74.3 ± 38.6 ng/mL, the “whole blood level … with much higher levels” value ([4]; 15 minutes) was greater than 500 ng/mL and the “whole blood level of RUC‐4, group mean excluding the outlying participant” value ([4]; 30 minutes) was 71.3 ± 30.5 ng/mL. For the same molecule, the “whole blood level … with much higher levels” value ([4]; 30 minutes) was 307 ng/mL, the “whole blood level of RUC‐4, group mean excluding the outlying participant” value ([4]; 60 minutes) was 40.3 ± 7.3 ng/mL and the “whole blood level … with much higher levels” value ([4]; 60 minutes) was 131 ng/mL. For the same molecule, the “Vp/F (apparent peripheral volume of distribution), geometric mean” value ([5]; SC, All Subjects) was 221 L, the “effect of aspirin on RUC‐4 pharmacokinetics or pharmacodynamics” value ([5]; pharmacokinetic and pharmacodynamic models, covariate aspirin) was “did not significantly affect” and the “IC50, geometric mean” value ([6]; cohort with aspirin) was 0.0338 mg/L (≈ 0.0875 µM). For the same molecule, the “IC50, geometric mean” value ([6]; cohort without aspirin) was 0.0342 mg/L (≈ 0.0885 µM), the “gamma (coefficient)” value ([6]; sigmoidal Emax model) was 1.31 and the IC50 ([6]; with aspirin) was 0.0347 ± 0.0079 mg/L (≈ 0.0898 µM). The IC50 ([6]; without aspirin) was 0.0348 ± 0.0067 mg/L (≈ 0.0901 µM), the “No. of TESAEs” value ([7]; 0.05 mg/kg (n=6)) was 0 and the “Patients reporting a TEAE of bruising at the injection site” value (from here on “Patients reporting a TEAE of bruising”) ([7]; 0.05 mg/kg (n=6)) was 0 (0.0) n (%). For the same molecule, the “Patients reporting a non‐AE bruising at the injection site event” value (from here on “Patients reporting a non‐AE bruising”) ([7]; 0.05 mg/kg (n=6)) was 2 (33.3) n (%), the “Patients reporting at least 1 bleeding AE” value ([7]; 0.05 mg/kg (n=6)) was 0 (0.0) n (%) and the “Patients reporting at least 1 injection site reaction adverse event” value ([7]; 0.05 mg/kg (n=6)) was 0 (0.0) n (%). The “Patients reporting at least 1 related TEAE with CTCAE grade ≥3” value (“Patients reporting … with CTCAE grade ≥3” for short) ([7]; 0.05 mg/kg (n=6)) was 0 (0.0) n (%), the “non‐AE bruising at the injection site, Grade 1” value (“non‐AE bruising … Grade 1” for short) ([7]; 0.05 mg/kg (n=6)) was 2 (33.3) n (%) and the “non‐AE bruising at the injection site, Grade 2” value (“non‐AE bruising … Grade 2” below) ([7]; 0.05 mg/kg (n=6)) was 0 (0.0) n (%). For the same molecule, the “No. of TESAEs” value ([7]; 0.075 mg/kg (n=6)) was 0, the “Patients reporting a TEAE of bruising” value ([7]; 0.075 mg/kg (n=6)) was 0 (0.0) n (%) and the “Patients reporting a non‐AE bruising” value ([7]; 0.075 mg/kg (n=6)) was 0 (0.0) n (%). The “Patients reporting at least 1 bleeding AE” value ([7]; 0.075 mg/kg (n=6)) was 0 (0.0) n (%), the “Patients reporting at least 1 injection site reaction adverse event” value ([7]; 0.075 mg/kg (n=6)) was 0 (0.0) n (%) and the “Patients reporting … with CTCAE grade ≥3” value ([7]; 0.075 mg/kg (n=6)) was 0 (0.0) n (%). The “non‐AE bruising … Grade 1” value ([7]; 0.075 mg/kg (n=6)) was 0 (0.0) n (%), the “non‐AE bruising … Grade 2” value ([7]; 0.075 mg/kg (n=6)) was 0 (0.0) n (%) and the “No. of TESAEs” value [8, 12] was 0. For the same molecule, the “Patients reporting a TEAE of bruising” value [8, 12] was 0 (0.0) n (%), the “Patients reporting a non‐AE bruising” value [8, 12] was 0 (0.0) n (%) and the “Patients reporting at least 1 bleeding AE” value [8, 12] was 0 (0.0) n (%). For the same molecule, the “Patients reporting at least 1 injection site reaction AE” value [8, 12] was 0 (0.0) n (%), the “Patients reporting … with CTCAE grade ≥3” value [8, 12] was 0 (0.0) n (%) and the “non‐AE bruising … Grade 1” value [8, 12] was 0 (0.0) n (%). For the same molecule, the “non‐AE bruising … Grade 2” value [8, 12] was 0 (0.0) n (%), the “No. of TESAEs” value [8, 13] was 0 and the “Patients reporting a TEAE of bruising” value [8, 13] was 0 (0.0) n (%). The “Patients reporting a non‐AE bruising” value [8, 13] was 2 (33.3) n (%), the “Patients reporting at least 1 bleeding AE” value [8, 13] was 0 (0.0) n (%) and the “Patients reporting at least 1 injection site reaction AE” value [8, 13] was 0 (0.0) n (%). The “Patients reporting … with CTCAE grade ≥3” value [8, 13] was 0 (0.0) n (%), the “non‐AE bruising … Grade 1” value [8, 13] was 2 (33.3) n (%) and the “non‐AE bruising … Grade 2” value [8, 13] was 0 (0.0) n (%). For the same molecule, the “No. of TESAEs” value [8, 14] was 0, the “Patients reporting a TEAE of bruising” value [8, 14] was 0 (0.0) n (%) and the “Patients reporting a non‐AE bruising” value [8, 14] was 4 (66.7) n (%). For the same molecule, the “Patients reporting at least 1 bleeding AE” value [8, 14] was 0 (0.0) n (%), the “Patients reporting at least 1 injection site reaction AE” value [8, 14] was 0 (0.0) n (%) and the “Patients reporting … with CTCAE grade ≥3” value [8, 14] was 0 (0.0) n (%). The “non‐AE bruising … Grade 1” value [8, 14] was 4 (66.7) n (%), the “non‐AE bruising … Grade 2” value [8, 14] was 0 (0.0) n (%) and the “No. of TESAEs” value [8, 15] was 0. For the same molecule, the “Patients reporting a TEAE of bruising” value [8, 15] was 0 (0.0) n (%), the “Patients reporting a non‐AE bruising” value [8, 15] was 5 (41.7) n (%) and the “Patients reporting at least 1 bleeding AE” value [8, 15] was 0 (0.0) n (%). The “Patients reporting at least 1 injection site reaction AE” value [8, 15] was 0 (0.0) n (%), the “Patients reporting … with CTCAE grade ≥3” value [8, 15] was 0 (0.0) n (%) and the “non‐AE bruising … Grade 1” value [8, 15] was 5 (41.7) n (%). The “non‐AE bruising … Grade 2” value [8, 15] was 0 (0.0) n (%), the “No. of TESAEs” value ([8]; total RUC‐4 0.075 mg/kg (n=18)) was 0 and the “Patients reporting a TEAE of bruising” value ([8]; total RUC‐4 0.075 mg/kg (n=18)) was 0 (0.0) n (%). The “Patients reporting a non‐AE bruising” value ([8]; total RUC‐4 0.075 mg/kg (n=18)) was 9 (50.0) n (%), the “Patients reporting at least 1 bleeding AE” value ([8]; total RUC‐4 0.075 mg/kg (n=18)) was 0 (0.0) n (%) and the “Patients reporting at least 1 injection site reaction AE” value ([8]; total RUC‐4 0.075 mg/kg (n=18)) was 0 (0.0) n (%). The “Patients reporting … with CTCAE grade ≥3” value ([8]; total RUC‐4 0.075 mg/kg (n=18)) was 0 (0.0) n (%), the “non‐AE bruising … Grade 1” value ([8]; total RUC‐4 0.075 mg/kg (n=18)) was 9 (50.0) n (%) and the “non‐AE bruising … Grade 2” value ([8]; total RUC‐4 0.075 mg/kg (n=18)) was 0 (0.0) n (%). The “adverse events leading to study drug discontinuation” value [9] was “none leading to study drug discontinuation”, the “drug‐related changes in laboratory values” [9] was “no drug‐related changes in laboratory values” and the “injection site reactions (including bruising), severity” value [9] was “mild”. For the same molecule, the “platelet counts during the course of treatment” value [9] was “stable”, the “transient reduction in platelet count, single participant” value [9] was 120 000 /μL and the serious adverse events ([9]; SC 0.04-0.075 mg/kg) was “no serious adverse events; also recorded: No SAEs were observed”. The “bleeding events, number of patients” value ([9]; limited to the injection site) was 3 patients and the “severity of bleeding events” value ([9]; modified Bleeding Academic Research Consortium type 1) was “mild”.
